Data set [1] is described as follows: Determination of log D. Format: physicochemical. The conditions noted are these: pH 7.4. Summed up:
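68Ga-labeled peptide conjugate, molar activity adjusted to 1 GBq/μmol, 0.7–1 MBq per test. Partitioned between 1-octanol and 0.05 M phosphate buffer pH 7.4 by vigorous shaking for 2 min. Phases separated by centrifugation; equal aliquots of each phase γ-counted. Run thrice, each in triplicate.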

The format of data set [2] is in vitro ADME. The conditions noted are these: pooled human serum, 37 °C; activity in precipitated serum protein pellet. Summed up: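 68Ga-labeled peptide conjugate (20–25 MBq; molar activity set to 1 GBq/μmol) incubated in pooled human serum at 37 °C. Samples taken at 15-min intervals into an equal volume of ice-cold ethanol, held 1 min on ice and centrifuged 90 s. Activity measured in pellet and supernatant; supernatant analyzed by radio-HPLC. Three experiments per radioligand.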

Usually logD stands for lipophilicity at a set pH, counting ionised and neutral species. In turn, `C[C@@H](O)[C@H](NC(=O)[C@@H]1CSSC[C@H](NC(=O)[C@@H](Cc2ccccc2)NC(=O)CN2CCN(CC(=O)O)CCN(CC(=O)O)CCN(CC(=O)O)CC2)C(=O)N[C@@H](Cc2ccc(O)cc2)C(=O)N[C@H](Cc2c[nH]c3ccccc23)C(=O)N[C@@H](CCCCN)C(=O)N[C@@H]([C@@H](C)O)C(=O)N1)C(=O)O` [[^68Ga]Ga‐8, metal not drawn] showed a logD in data set [1] (1‐octanol/phosphate buffer) of -4.09 ± 0.07. Besides, the “protein‐associated activity (protein‐bound activity fraction)” value in data set [2] came to 19.7±2.2%.

In the case of `C[C@@H](O)[C@H](NC(=O)[C@@H]1CSSC[C@H](NC(=O)[C@@H](Cc2ccccc2)NC(=O)CC[C@H](C(=O)O)N2CCN(CC(=O)O)CCN(CC(=O)O)CC2)C(=O)N[C@@H](Cc2ccc(O)cc2)C(=O)N[C@H](Cc2c[nH]c3ccccc23)C(=O)N[C@@H](CCCCN)C(=O)N[C@@H]([C@@H](C)O)C(=O)N1)C(=O)O` [[^68Ga]Ga‐10, metal not drawn], in data set [1] (1‐octanol/phosphate buffer), the log distribution coefficient (logD) was -3.72 ± 0.02. In data set [2], the “protein‐associated activity (protein‐bound activity fraction)” value amounted to 16.9±3.5%.

Consider `C[C@@H](O)[C@H](NC(=O)[C@@H]1CSSC[C@H](NC(=O)[C@@H](Cc2ccccc2)NC(=O)CCC(C(=O)O)N2CCN(CC(=O)O)CCN(CC(=O)O)CCN(CC(=O)O)CC2)C(=O)N[C@@H](Cc2ccc(O)cc2)C(=O)N[C@H](Cc2c[nH]c3ccccc23)C(=O)N[C@@H](CCCCN)C(=O)N[C@@H]([C@@H](C)O)C(=O)N1)C(=O)O` (some centres unmarked) [[^68Ga]Ga‐9, metal not drawn], for which the log distribution coefficient (logD) in data set [1] was -4.11 ± 0.11. For the same molecule, the “protein‐associated activity (protein‐bound activity fraction)” value in data set [2] came out at 29.0±3.5%.

`C[C@@H](O)[C@H](NC(=O)[C@@H]1CSSC[C@H](NC(=O)[C@@H](Cc2ccccc2)NC(=O)CCC(C(=O)O)N2CCN3CCN(CCN(CC(=O)O)CC3)CC2)C(=O)N[C@@H](Cc2ccc(O)cc2)C(=O)N[C@H](Cc2c[nH]c3ccccc23)C(=O)N[C@@H](CCCCN)C(=O)N[C@@H]([C@@H](C)O)C(=O)N1)C(=O)O` (some centres unmarked) [[^68Ga]Ga‐11, metal not drawn] came in with a pH-dependent lipophilicity (logD) in data set [1] of -3.02 ± 0.08. The “protein‐associated activity (protein‐bound activity fraction)” value in data set [2] was found to be 15.7±3.6%.

For the origin of these results see PMC10100262 (Chemmedchem, 2022).
